The values that follow come from ChEMBL document CHEMBL1649111, “Restoration of susceptibility of intracellular methicillin-resistant Staphylococcus aureus to beta-lactams: comparison of strains, cells, and antibiotics” (Antimicrob Agents Chemother, 2008).

In assay [1] the test system is Staphylococcus aureus. The experiment in a line: Antimicrobial activity against intracellular hospital acquired methicillin-resistant Staphylococcus aureus ATCC 33591 infected in activated human THP-1 cells assessed as increase in bacterial count from original inoculum at low compound concentration after 24 hrs at pH 7.4. In kind it is functional. The procedure, abridged: (§1)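 THP-1 cells activated by 24-h culture with phorbol myristate acetate 2 mg/liter, then infected like unactivated THP-1. Cloxacillin dose range in mg/liter for 24 h. CFU per mg cell protein relative to the original inoculum, n = 3. Emin and Emax extrapolated from a Hill fit (slope 1), with EC50 as total drug; static concentration by graphical interpolation.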

The subject of assay [2] is Staphylococcus aureus. The assay is described as follows: Antimicrobial activity against hospital acquired methicillin-resistant and vancomycin-intermediate Staphylococcus aureus NRS18 obtained from patient with wound, skin and soft tissue infection by broth microdilution method at pH 7.4. In kind it is functional. The procedure, abridged:
(§2)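 Minimal inhibitory concentration by broth microdilution at pH 7.4, read in mg/liter. The MRSA genotype was confirmed by mecA PCR, and the SCCmec subgroup was assigned by multiplex PCR.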
(In broth dilution the organism is exposed to a series of concentrations in liquid medium.)

The subject of assay [3] is Staphylococcus aureus. The experiment in a line: Antimicrobial activity against intracellular hospital acquired methicillin-resistant Staphylococcus aureus ATCC 33591 infected in human Calu3 cells assessed as decrease in bacterial growth after 24 hrs at pH 7.4. In kind it is functional, organism-based. The conditions noted are these: ATCC 33591, Calu-3, 24 h. Summed up:
(§3)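 Primary human skin keratinocytes or Calu-3 bronchial epithelial cells, given an inoculum of 5 × 10⁷ to 1 × 10⁸ bacteria/ml and 2 h for internalization. Post-phagocytosis load 1.5 × 10⁶ to 3.0 × 10⁶ CFU per mg cell protein. Cloxacillin dose range in mg/liter for 24 h, n = 3. Hill-derived Emin, Emax and EC50; static concentration interpolated.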

The subject of assay [4] is Staphylococcus aureus. The assay is described as follows: Bacteriostatic activity against intracellular beta-lactamase negative methicillin-susceptible Staphylococcus aureus ATCC 25923 infected in human Calu3 cells assessed as decrease in bacterial growth after 24 hrs at pH 7.4. In kind it is functional, Calu-3. Summed up:
(§4)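 Primary human skin keratinocytes or Calu-3 bronchial epithelial cells infected with MSSA ATCC 25923 at 5 × 10⁷ to 1 × 10⁸ bacteria/ml, 2 h internalization. Postphagocytosis inoculum 1.5 × 10⁶ to 3.0 × 10⁶ CFU/mg protein. Cloxacillin concentration range for 24 h; CFU/mg protein change vs. inoculum (n = 3). Hill fit gives Emin/Emax; static concentration by graphical interpolation.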

In assay [5] the test system is Staphylococcus aureus. The experiment in a line: Antimicrobial activity against Panton-valentine leukocidin positive community acquired methicillin-resistant Staphylococcus aureus N4090440 obtained from wound infection of patient infected in human THP-1 cells assessed as decrease in bacterial growth after 24 hrs at pH 5.5. In kind it is functional, organism-based. The conditions noted are these: N4090440, THP-1, 24 h. Summed up:
(§5)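 Bacteria phagocytosed by unactivated human THP-1 macrophages, then incubated 24 h with extracellular antibiotic at about 0.01× to 100× the pH 5.5 broth MIC. CFU per mg cell protein counted against the original inoculum, n = 3. A Hill-equation fit (slope factor 1) gave Emin and Emax, extrapolated to infinitely low and high concentration, and EC50. Static concentration was graphically interpolated.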

Assay [6] has as its system Staphylococcus aureus. The experiment in a line: Bacteriostatic activity against intracellular beta-lactamase negative methicillin-susceptible Staphylococcus aureus ATCC 25923 infected in human keratinocytes assessed as decrease in bacterial growth after 24 hrs at pH 7.4. The class given is functional. Summed up:
as §4

Assay [7] deals with Staphylococcus aureus. The assay is described as follows: Antimicrobial activity against hospital acquired methicillin-resistant and vancomycin-intermediate Staphylococcus aureus NRS18 obtained from wound, skin and soft tissue infection of patient infected in human THP-1 cells assessed as decrease in bacterial count from original inoculum at high compound concentration after 24 hrs at pH 5.5. In kind it is functional. Summed up: as §5

Assay [8] concerns Staphylococcus aureus. The experiment in a line: Antimicrobial activity against hospital acquired methicillin-resistant and vancomycin-intermediate Staphylococcus aureus NRS18 obtained from wound, skin and soft tissue infection of patient infected in human THP-1 cells assessed as decrease in bacterial growth after 24 hrs at pH 5.5. The class given is functional, organism-based. To be noted: NRS18, THP-1, 24 h. Summed up:
as §5

Assay [9] relates to Staphylococcus aureus. The assay is described as follows: Antimicrobial activity against constitutive beta-lactamase negative methicillin-resistant Staphylococcus aureus COL NRS100 by broth microdilution method at pH 7.4. The class given is functional.
Assay [10] has as its system Staphylococcus aureus. The assay is described as follows: Antimicrobial activity against beta-lactamase negative methicillin-susceptible Staphylococcus aureus ATCC 25923 infected in human THP-1 cells assessed as increase in bacterial count from original inoculum at low compound concentration after 24 hrs at pH 7.4. The class given is functional.
Assay [11] relates to Staphylococcus aureus. The experiment in a line: Antimicrobial activity against hospital acquired methicillin-resistant Staphylococcus aureus N4120032 obtained from wound infection opf patient infected in human THP-1 cells assessed as decrease in bacterial growth after 24 hrs at pH 5.5. In kind it is functional, organism-based. To be noted: N4120032, THP-1, 24 h. Summed up:
as §5

Assay [12] relates to Staphylococcus aureus. The assay is described as follows: Antimicrobial activity against constitutive beta-lactamase negative methicillin-resistant Staphylococcus aureus COL NRS100 infected in human THP-1 cells assessed as decrease in bacterial count from original inoculum at high compound concentration after 24 hrs at pH 5.5. The class given is functional. Summed up:
as §5

The subject of assay [13] is Staphylococcus aureus. The experiment in a line: Antimicrobial activity against Panton-valentine leukocidin positive community acquired methicillin-resistant Staphylococcus aureus NRS192 obtained from patient with pneumonia and septic arthritis by broth microdilution method at pH 7.4. The class given is functional. The procedure, abridged: as §2
The subject of assay [14] is Staphylococcus aureus. The experiment in a line: Bacteriostatic activity against hospital acquired methicillin-resistant Staphylococcus aureus N4120210 infected in human THP-1 cells assessed as decrease in bacterial growth after 24 hrs at pH 5.5. In kind it is functional. The procedure, abridged:
(§6)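 Human THP-1 macrophages infected with each S. aureus strain. Cloxacillin added extracellularly at about 0.01× to 100× the broth MIC measured at pH 5.5, with gentamicin 0.5 mg/liter to stop extracellular growth. Incubated 24 h. CFU counted per mg cell protein as change from the post-phagocytosis inoculum, n = 3. Emin, Emax and EC50 from a Hill fit; static concentration by graphical interpolation.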

Assay [15] has as its system Staphylococcus aureus. The assay is described as follows: Antimicrobial activity against hospital acquired methicillin-resistant and vancomycin-intermediate Staphylococcus aureus NRS126 obtained from bloodstream infection of patient infected in human THP-1 cells assessed as increase in bacterial count from original inoculum at low compound concentration after 24 hrs at pH 5.5. In kind it is functional. Summed up:
as §5

Assay [16] relates to Staphylococcus aureus. The assay is described as follows: Antimicrobial activity against intracellular hospital acquired methicillin-resistant Staphylococcus aureus ATCC 33591 infected in human Calu3 cells assessed as increase in bacterial count from original inoculum at low compound concentration after 24 hrs at pH 7.4. In kind it is functional, Calu-3. The procedure, abridged:
as §3

The test system of assay [17] is Staphylococcus aureus. The assay is described as follows: Bacteriostatic activity against hospital acquired methicillin-resistant Staphylococcus aureus ATCC 33591 infected in human THP-1 cells assessed as decrease in bacterial growth after 24 hrs at pH 5.5. In kind it is functional. The procedure, abridged:
as §6

Assay [18] relates to Staphylococcus aureus. The experiment in a line: Antimicrobial activity against Panton-valentine leukocidin positive community acquired methicillin-resistant Staphylococcus aureus N4090440 obtained from wound infection of patient infected in human THP-1 cells assessed as decrease in bacterial count from original inoculum at high compound concentration after 24 hrs at pH 5.5. In kind it is functional. Summed up:
as §5

Assay [19] concerns Staphylococcus aureus. The experiment in a line: Antimicrobial activity against hospital acquired methicillin-resistant and vancomycin-intermediate Staphylococcus aureus VRS2 obtained from wound, skin and soft tissue infection of patient infected in human THP-1 cells assessed as increase in bacterial count from original inoculum at low compound concentration after 24 hrs at pH 5.5. The class given is functional. Summed up: as §6

Assay [20] has as its system Staphylococcus aureus. The assay is described as follows: Bacteriostatic activity against Panton-valentine leukocidin positive community acquired methicillin-resistant Staphylococcus aureus N4090440 infected in human THP-1 cells assessed as decrease in bacterial growth after 24 hrs at pH 5.5. In kind it is functional. The procedure, abridged:
as §6

For assay [21], the system named is Staphylococcus aureus. The experiment in a line: Bacteriostatic activity against intracellular beta-lactamase negative methicillin-susceptible Staphylococcus aureus ATCC 25923 infected in activated human THP-1 cells assessed as decrease in bacterial growth after 24 hrs at pH 7.4. The class given is functional. The procedure, abridged: as §1
Assay [22] has as its system Staphylococcus aureus. The assay is described as follows: Antimicrobial activity against Panton-valentine leukocidin positive community acquired methicillin-resistant Staphylococcus aureus N4042228 by broth microdilution method at pH 7.4. The class given is functional. Summed up: as §2

Converted amounts (≈) assume the structure as drawn. Some results are limits rather than exact numbers.

The term MIC denotes the smallest concentration in the dilution series that meets the test's criterion for growth inhibition. Read a low MIC as a more susceptible organism.

`Cc1onc(-c2ccccc2Cl)c1C(=O)N[C@@H]1C(=O)N2[C@@H]1SC(C)(C)[C@@H]2C(=O)O` [CLOXACILLIN]: the log10cfu was determined as 2.15 in the assay with Staphylococcus aureus [1]; 0.57 with Staphylococcus aureus [7]; 1.79 with Staphylococcus aureus [10]; 0.78 in the assay with Staphylococcus aureus [12]; 2.76 in the assay with Staphylococcus aureus [15]; 2.39 in the assay with Staphylococcus aureus [16]. Further, the results for the log10cfu with Staphylococcus aureus [18] and in the assay on Staphylococcus aureus [19] were 0.45 and 1.69, respectively. The MIC in the assay with Staphylococcus aureus [2] is 8 µg/mL (≈ 18.4 µM); in the assay with Staphylococcus aureus [9] it was > 512 µg/mL; with Staphylococcus aureus [13], 1 µg/mL (≈ 2.29 µM); against Staphylococcus aureus [22], 0.5 µg/mL (≈ 1.15 µM). Besides, the EC50 in the assay on Staphylococcus aureus [3] came out at 0.39 µg/mL (≈ 0.895 µM); in the assay with Staphylococcus aureus [5], 3.14 ×MIC; in the assay on Staphylococcus aureus [8], 3.96 ×MIC; in the assay with Staphylococcus aureus [11], 9.26 ×MIC. The Activity came to 1.6 mg/L in the assay on Staphylococcus aureus [4]; 1.1 mg/L in the assay on Staphylococcus aureus [6]; 35.5 ×MIC in the assay with Staphylococcus aureus [14]; 17.8 ×MIC in the assay with Staphylococcus aureus [17]; 17.4 ×MIC in the assay with Staphylococcus aureus [20]; 1.3 mg/L in the assay with Staphylococcus aureus [21].
